Results reported in ChEMBL document CHEMBL2439960, “Pharmacokinetics, metabolism, and in vivo efficacy of the antimalarial natural product bromophycolide A” (ACS Med Chem Lett, 2013).

Experiments:
Plasmodium falciparum [1] = experiment: Antiplasmodial activity against chloroquine-sensitive Plasmodium falciparum 3D7 infected in erythrocytes assessed as parasite growth inhibition after 72 hrs by SYBR green I staining-based fluorescence assay; type: functional, organism-based; details: 3D7, 72 h
Plasmodium falciparum [2] = experiment: Antiplasmodial activity against chloroquine-sensitive Plasmodium falciparum MRC-02 assessed as suppression of parasitemia at 50 mg/kg, po by in vivo model study; type: functional
Plasmodium falciparum [3] = experiment: Antiplasmodial activity against ring stage of chloroquine-sensitive Plasmodium falciparum MRC-02 infected in human erythrocytes assessed as parasite growth inhibition after 24 hrs by Giemsa staining method; type: functional, organism-based; details: MRC-02, 24 h
Plasmodium berghei = experiment: Antimalarial activity against Plasmodium berghei ANKA infected in NMRI mouse assessed as reduction of parasitemia at 10 mg/kg, po qd administered 3 days by flow cytometric analysis; type: functional; design: scale not given: the % may be the effect or the level left
Liver microsomes [4] = experiment: Metabolic stability in human liver microsomes assessed as formation of metabolite M3 at 10 uM by LC-MS analysis in presence of NADPH and absence of UDPGA; type: ADME, Microsome
In short: (§1)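 Reaction products from S9 or microsomal incubations with NADPH analysed by LC-MS. Runs without UDPGA were checked for hydroxylated (m/z 677) and doubly hydroxylated (m/z 693) species. Runs with UDPGA were checked for a glucuronide (m/z 837).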

Liver microsomes [5] = experiment: Half life in human liver microsomes at 10 uM after 24 hrs by LC-MS analysis in presence of UDPGA; type: ADME, Microsome
In short: (§2)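 Compound incubated with human liver S9 or microsomal fractions for 24 h, extended from 4 h, with NADPH and with or without UDPGA. Loss of parent compound followed over time, sampled at 6 and 24 h. In vitro t1/2 and CLint calculated from the loss.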

Liver microsomes [6] = experiment: Metabolic stability in human liver microsomes assessed as formation of metabolite M2 at 10 uM by LC-MS analysis in presence of NADPH and absence of UDPGA; type: ADME, Microsome; in short: as §1
Liver microsomes [7] = experiment: Intrinsic clearance in human liver microsomes at 10 uM after 24 hrs by LC-MS analysis in absence of UDPGA; type: ADME, Microsome; in short: as §2
[8] = AUC in BALB/c mouse at 23 mg/kg, iv after 1 to 24 hrs by LC-MS/MS analysis; type: ADME, organism-based; design: dose 23 mg/kg, route intravenous; details: plasma
In short: (§3)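 Healthy mice given one 23 mg/kg dose, IV or IP. Plasma concentrations plotted as mean ± SD, n=3. Kinetics fitted as a first-order elimination process.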

[9] = AUC in BALB/c mouse at 23 mg/kg, ip after 1 to 24 hrs by LC-MS/MS analysis; type: ADME, organism-based; design: dose 23 mg/kg, route intraperitoneal; details: plasma; in short: as §3
[10] = Half life in human liver S9 fraction at 10 uM after 24 hrs by LC-MS analysis in presence of UDPGA; type: ADME, subcellular; details: s9, 24 h; in short: as §2
Liver [11] = experiment: Metabolic stability in human liver S9 fraction at 10 uM after 4 hrs by LC-MS analysis; type: ADME, subcellular; details: s9, 4 h
In short: (§4)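 Initial incubations with the human liver S9 or microsomal fraction lasted 4 h.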

Serum = experiment: Metabolic stability in mouse serum at 150 uM after 24 hrs by HPLC analysis; type: ADME, cell-free
In short: (§5)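 Compound incubated in mouse serum at 37 °C. Remaining compound measured at 24 h and 48 h.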

[12] = Elimination rate constant in BALB/c mouse at 23 mg/kg, iv after 1 to 24 hrs by LC-MS/MS analysis; type: ADME, organism-based; design: dose 23 mg/kg, route intravenous; details: in vivo; in short: as §3
[13] = Initial plasma concentration in BALB/c mouse at 23 mg/kg, iv after 1 to 24 hrs by LC-MS/MS analysis; type: ADME, organism-based; design: dose 23 mg/kg, route intravenous; in short: as §3
[14] = Metabolic stability in human liver S9 fraction at 10 uM after 24 hrs by LC-MS analysis in absence of S9 enzyme and NADPH; type: ADME, subcellular; details: s9, 24 h
In short: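 Control incubations for the S9 metabolism assay run over 24 h, lacking either the enzyme or NADPH.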

Plasmodium falciparum [15] = experiment: Antiplasmodial activity against chloroquine-resistant Plasmodium falciparum Dd2 infected in erythrocytes assessed as parasite growth inhibition after 72 hrs by SYBR green I staining-based fluorescence assay; type: functional, organism-based; details: Dd2, 72 h
Liver microsomes [16] = experiment: Metabolic stability in human liver microsomes at 10 uM after 4 hrs by LC-MS analysis; type: ADME, Microsome; in short: as §4
[17] = Metabolic stability in human liver S9 fraction assessed as formation of metabolite M4 at 10 uM by LC-MS analysis in presence of NADPH and absence of UDPGA; type: ADME, subcellular; details: s9, 10 µM; in short: as §1
[18] = Metabolic stability in human liver S9 fraction assessed as formation of metabolite M1 at 10 uM by LC-MS analysis in presence of NADPH and absence of UDPGA; type: ADME, subcellular; details: s9, 10 µM; in short: as §1
[19] = Plasma clearance in BALB/c mouse at 23 mg/kg, iv after 1 to 24 hrs by LC-MS/MS analysis; type: ADME, organism-based; design: dose 23 mg/kg, route intravenous; in short: as §3
[20] = Metabolic stability in human liver microsomes assessed as compound remaining at 10 uM after 24 hrs by LC-MS analysis in presence of UDPGA; type: ADME, Microsome; details: read-out: Stability; in short: as §2
[21] = Cmax in BALB/c mouse at 23 mg/kg, ip after 1 to 24 hrs by LC-MS/MS analysis; type: ADME, organism-based; design: dose 23 mg/kg, route intraperitoneal; details: in vivo; in short: as §3
Mus musculus [22] = experiment: Drug absorption rate constant in BALB/c mouse at 23 mg/kg, ip after 1 to 24 hrs by LC-MS/MS analysis; type: ADME, organism-based; design: dose 23 mg/kg, route intraperitoneal; details: in vivo; in short: as §3
Liver microsomes [23] = experiment: Metabolic stability in human liver microsomes assessed as formation of metabolite M1 at 10 uM by LC-MS analysis in presence of NADPH and absence of UDPGA; type: ADME, Microsome; in short: as §1
Liver [24] = experiment: Half life in human liver S9 fraction at 10 uM after 24 hrs by LC-MS analysis; type: ADME, subcellular; details: s9, 24 h; in short: as §2
[25] = Metabolic stability in human liver S9 fraction assessed as formation of metabolite M3 at 10 uM by LC-MS analysis in presence of NADPH and absence of UDPGA; type: ADME, subcellular; details: s9, 10 µM; in short: as §1
Mus musculus [26] = experiment: Toxicity in Swiss Webster mouse at 5 to 10 mg/kg, ip qd administered on day 2 to 5; type: organism-based; design: dose 5-10 mg/kg, route intraperitoneal; details: in vivo
[27] = Drug metabolism in human liver microsomes at 10 uM after 24 hrs by LC-MS analysis in absence of UDPGA; type: ADME, Microsome; details: read-out: Drug metabolism; in short: as §2
[28] = Metabolic stability in human Liver S9 fraction assessed as formation of metabolite M5 at 10 uM by LC-MS analysis in presence of UDPGA; type: ADME, subcellular; details: s9, 10 µM; in short: as §1
[29] = Metabolic stability in human liver cytosolic subcellular fraction at 10 uM after 4 hrs by LC-MS analysis; type: ADME; details: cytosol
Liver microsomes [30] = experiment: Metabolic stability in human liver microsomes assessed as formation of metabolite M5 at 10 uM by LC-MS analysis in presence of UDPGA; type: ADME, Microsome; in short: as §1
Liver microsomes [31] = experiment: Half life in human liver microsomes at 10 uM after 24 hrs by LC-MS analysis in absence of UDPGA; type: ADME, Microsome; in short: as §2
[32] = Drug degradation in mouse serum at 150 uM after 48 hrs by HPLC analysis; type: ADME, cell-free; details: read-out: Drug degradation; in short: as §5
[33] = Tmax in BALB/c mouse at 23 mg/kg, ip after 1 to 24 hrs by LC-MS/MS analysis; type: ADME, organism-based; design: dose 23 mg/kg, route intraperitoneal; details: in vivo; in short: as §3
[34] = Half life in BALB/c mouse at 23 mg/kg, iv after 1 to 24 hrs by LC-MS/MS analysis; type: ADME, organism-based; design: dose 23 mg/kg, route intravenous; details: in vivo; in short: as §3
[35] = Metabolic stability in human liver S9 fraction assessed as formation of metabolite M2 at 10 uM by LC-MS analysis in presence of NADPH and absence of UDPGA; type: ADME, subcellular; details: s9, 10 µM; in short: as §1
[36] = Drug metabolism in human liver S9 fraction at 10 uM after 24 hrs by LC-MS analysis; type: ADME, subcellular; details: read-out: Drug metabolism; in short: as §2
[37] = Apparent volume of distribution in BALB/c mouse at 23 mg/kg, iv after 1 to 24 hrs by LC-MS/MS analysis; type: ADME, organism-based; design: dose 23 mg/kg, route intravenous; details: in vivo, read-out: Vd(app); in short: as §3
Plasmodium yoelii = experiment: Antimalarial activity against Plasmodium yoelii infected in Swiss Webster mouse assessed as decrease in parasite load at 10 mg/kg, ip qd administered on day 2 to 5 by Hoechst 33342 staining-based FACS analysis relative to control; type: functional; design: scale not given: the % may be the effect or the level left; details: route intraperitoneal
In short: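 Mice infected with Plasmodium yoelii, dosed once daily at 5 or 10 mg/kg. Vehicle-only injected mice served as controls. Parasitemia was measured by FACS, including 24 h after the first dose, after the second dose, and at the end of the four-day trial.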

[38] = Drug metabolism in human liver S9 fraction at 10 uM after 24 hrs by LC-MS analysis in presence of UDPGA; type: ADME, subcellular; details: s9, 24 h; in short: as §2
Liver microsomes [39] = experiment: Metabolic stability in human liver microsomes assessed as formation of metabolite M4 at 10 uM by LC-MS analysis in presence of NADPH and absence of UDPGA; type: ADME, Microsome; in short: as §1
[40] = Apparent clearance in Swiss mouse at 50 mg/kg, ip after 1 to 24 hrs by LC-MS/MS analysis; type: ADME, organism-based; design: dose 50 mg/kg, route intraperitoneal; details: in vivo, read-out: CL(app)

## CC(=O)Oc1ccc2cc1CC1=C(C)CC[C@H](Br)[C@@]1(C)CC[C@@H](Br)[C@@](C)(O)CC[C@@H](C(C)(C)Br)OC2=O
Plasmodium falciparum [1]
  IC50: 241 nM

## CC(=O)OC[C@@H]1CC[C@]2(C)C(C)=CC(=O)C[C@H]2[C@]1(C)CCC1=CCOC1=O
Plasmodium falciparum [2]
  Activity: 45%
Plasmodium falciparum [3]
  IC50: 8800 nM

## C[C@H]1Cc2c([nH]c3cc(Cl)c(F)cc23)[C@@]2(N1)C(=O)Nc1ccc(Cl)cc12 [CIPARGAMIN]
Plasmodium berghei
  Activity: 99%

## CC1=C2Cc3cc(ccc3O)C(=O)O[C@H](C(C)(C)Br)CC[C@](C)(O)[C@H](Br)CC[C@]2(C)[C@@H](Br)CC1
Liver microsomes [4]
  Stability: Unstable
Liver microsomes [5]
  t1/2: 6.6 h
Liver microsomes [6]
  Stability: Unstable
Liver microsomes [7]
  CLint: 0.72 mL/min/kg
[8]
  AUC: 26000 ng·h/mL
[9]
  AUC: 20000 ng·h/mL
[10]
  t1/2: 9.5 h
Liver [11]
  Stability: Stable
Serum
  Stability: Stable
[12]
  k el: 0.000258 s⁻¹
[13]
  C0: 24000 ng/mL
[14]
  Stability: Stable
Plasmodium falciparum [15]
  IC50: 377 nM
Liver microsomes [16]
  Stability: Stable
[17]
  Stability: Unstable
[18]
  Stability: Unstable
[19]
  clearance: 16 mL/min/kg
[20]
  remaining at 24 h, 10 µM: 15.3%
[21]
  Cmax: 5800 ng/mL
Plasmodium falciparum [1]
  IC50: 499 nM
Mus musculus [22]
  ka: 0.24 h⁻¹
Liver microsomes [23]
  Stability: Unstable
Liver [24]
  t1/2: 20 h
[25]
  Stability: Unstable
Mus musculus [26]
  Activity: Non-toxic
[27]
  metabolised at 24 h, 10 µM: 61%
[28]
  Stability: Unstable
[29]
  Stability: Stable
Liver microsomes [30]
  Stability: Unstable
Liver microsomes [31]
  t1/2: 14 h
[32]
  metabolised at 48 h, 150 µM: 27%
[33]
  Tmax: 1.5 h
[34]
  half-life: 0.75 h
[35]
  Stability: Unstable
[36]
  metabolised at 24 h, 10 µM: 55%
[37]
  Vd: 0.95 L/kg
Plasmodium yoelii
  Activity: 47%
[38]
  Drug metabolism: 21%
Liver microsomes [39]
  Stability: Unstable

## CCN(CC)CCCC(C)Nc1ccnc2cc(Cl)ccc12 (centres undefined) [CHLOROQUINE]
[40]
  CL/F: 17 mL/min/kg
